Results published in PMC3390238 (Science Translational Medicine, 2012).
Where two headings read alike, the source gives them in different places. Blank lines part the entries; values can stand above or below the compound they belong to. Positions of bridges follow the written chain, without caps; N, C: chain ends. Non-standard residues stand in square brackets, D forms with d. Residues, ends and D or L forms follow the SMILES beside them. hArg = N=C(N)NCCCC[C@H](N)C(=O)O; Mpa = O=C(O)CCS

How the values were obtained:
[1] = system: platelet adhesion/aggregation to collagen; experiment: Platelet adhesion/aggregation to collagen; assay type: cell-based, human
rat platelets = experiment: ADP-induced rat platelet aggregation; assay type: cell-based
[2] = molecular target: αIIbβ3 ligand-induced binding sites (Homo sapiens, UniProt P05106+P08514); experiment: Induction of ligand-induced binding site; assay type: cell-based; conditions: for PMI-1 binding to platelets, % of amount bound in the presence of eptifibatide: αIIb LIBS mAb PMI-1, untreated 46 ± 5%; for PMI-1 binding to platelets, % of amount bound in the presence of eptifibatide / LIBS1 binding to platelets, % of amount bound in the presence of eptifibatide: eptifibatide = 100%; for AP5 binding to platelets, % of amount bound in the presence of eptifibatide: β3 LIBS mAb AP5, eptifibatide 10 μM = 100%, untreated 7 ± 3%; for LIBS1 binding to platelets, % of amount bound in the presence of eptifibatide: β3 LIBS mAb LIBS1, after 30 min, untreated 22 ± 3%
Method in brief: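 Flow-based binding of LIBS mAbs to platelets: AP5 (β3 PSI domain), LIBS1 (β3 distal leg) and PMI-1 (αIIb). Net normalized fluorescence was expressed relative to platelets treated with eptifibatide, set as 100%. For AP5 the reference was eptifibatide 10 µM, 30 min at 22°C. Replicates: n=5 for AP5, n=4 for PMI-1.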

mouse platelets = experiment: ADP-induced mouse platelet aggregation; assay type: cell-based
recombinant human αIIbβ3 = assay type: cell-based; conditions: going from 1 to 50 mM Mg2+
Method in brief: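 CHO-K cells stably expressing human αIIbβ3 were preincubated ±test compound for 30 min at each Mg²⁺ level (1 to 50 mM) plus 1 mM Ca²⁺. They were then exposed to PAC-1 (5 µg/ml) with activating mAb PT25-2 (5 µg/ml) for 30 min at 25°C, stained with PE anti-mouse IgM on ice for 30 min, and analysed by flow cytometry. Read-out was % MFI with vs without drug (n=3); IC50 was compared across Mg²⁺ levels.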

normal human platelets = experiment: Recruitment of αIIbβ3-dependent patient IgG to drug-pretreated platelets; assay type: cell-based; conditions: for recruitment of patient IgG to platelets: all 5 tirofiban samples and 13 of 15 eptifibatide samples
Method in brief: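 Normal platelets were pretreated with test compound, then exposed to sera from patients with tirofiban- (5) or eptifibatide-induced (15) thrombocytopenia. Platelet-bound patient IgG was read as median MFI. Signals were compared with untreated control platelets and with eptifibatide-treated platelets.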

αIIbβ3 [3] = molecular target: T1, αIIbβ3 (Homo sapiens, UniProt P05106+P08514); experiment: Platelet aggregation induced by thrombin receptor–activating peptide; assay type: cell-based; conditions: 20 mM vs 1 mM Mg2+
purified αIIbβ3 = purified αIIbβ3 (Homo sapiens, UniProt P05106+P08514); experiment: Negative stain EM of αIIbβ3 nanodiscs
platelet αIIbβ3 = platelet αIIbβ3 (Homo sapiens, UniProt P05106+P08514); experiment: Priming assay: induction of fluorescent fibrinogen binding to platelets; assay type: cell-based; conditions: for incremental fibrinogen binding: one experiment
αIIbβ3 headpiece [4] = molecular target: T2, αIIbβ3 headpiece (Homo sapiens, UniProt P05106+P08514); experiment: Dynamic light scattering of soluble αIIbβ3 headpiece
Target sequence in this assay (P08514 32-652 limits assumed): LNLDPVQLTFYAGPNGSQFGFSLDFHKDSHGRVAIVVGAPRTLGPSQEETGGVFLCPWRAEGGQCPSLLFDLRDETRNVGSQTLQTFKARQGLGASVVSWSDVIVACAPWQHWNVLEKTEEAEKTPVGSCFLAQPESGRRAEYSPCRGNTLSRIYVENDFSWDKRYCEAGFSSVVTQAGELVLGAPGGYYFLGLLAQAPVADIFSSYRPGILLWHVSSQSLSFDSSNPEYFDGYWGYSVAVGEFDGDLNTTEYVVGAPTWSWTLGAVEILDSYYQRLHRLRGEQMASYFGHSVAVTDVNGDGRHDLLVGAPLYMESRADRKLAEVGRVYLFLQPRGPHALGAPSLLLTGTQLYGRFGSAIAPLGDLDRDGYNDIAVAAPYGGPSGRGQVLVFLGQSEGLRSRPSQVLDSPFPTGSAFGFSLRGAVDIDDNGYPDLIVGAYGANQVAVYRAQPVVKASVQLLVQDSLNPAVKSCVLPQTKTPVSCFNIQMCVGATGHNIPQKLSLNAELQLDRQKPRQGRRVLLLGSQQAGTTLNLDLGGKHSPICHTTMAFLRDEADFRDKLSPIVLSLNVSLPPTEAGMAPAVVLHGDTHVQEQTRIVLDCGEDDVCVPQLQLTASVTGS
Target sequence in this assay (P05106 27-498 limits assumed): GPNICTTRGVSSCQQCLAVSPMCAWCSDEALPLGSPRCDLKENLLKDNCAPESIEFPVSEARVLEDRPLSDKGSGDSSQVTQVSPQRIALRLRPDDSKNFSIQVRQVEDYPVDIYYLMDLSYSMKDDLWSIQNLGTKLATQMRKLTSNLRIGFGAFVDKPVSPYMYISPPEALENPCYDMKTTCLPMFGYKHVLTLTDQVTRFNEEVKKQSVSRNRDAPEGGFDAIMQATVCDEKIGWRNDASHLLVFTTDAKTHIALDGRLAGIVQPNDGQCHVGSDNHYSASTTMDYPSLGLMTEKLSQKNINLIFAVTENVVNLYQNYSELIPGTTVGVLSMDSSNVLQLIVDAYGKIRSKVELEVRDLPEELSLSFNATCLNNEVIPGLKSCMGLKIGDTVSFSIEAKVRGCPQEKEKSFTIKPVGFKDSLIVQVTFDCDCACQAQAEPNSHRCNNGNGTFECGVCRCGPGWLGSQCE

αVβ3 = αVβ3 (Homo sapiens, UniProt P05106+P06756); experiment: αVβ3-mediated HEK293 cell adhesion to vitronectin; assay type: cell-based
αIIbβ3 headpiece [5] = molecular target: T2, αIIbβ3 headpiece; experiment: Gel filtration of soluble αIIbβ3 headpiece; conditions: for reduction in αIIbβ3 headpiece elution volume: Superdex 200
Target sequence in this assay (P08514 32-652 limits assumed): as the sequence (P08514 32-652 limits assumed) above
Target sequence in this assay (P05106 27-498 limits assumed): as the sequence (P05106 27-498 limits assumed) above

αIIbβ3 [6] = molecular target: T1, αIIbβ3; experiment: αIIbβ3-mediated HEK293 cell adhesion to fibrinogen; assay type: cell-based; conditions: 100 μM; n = 4
αIIbβ3 [7] = molecular target: T1, αIIbβ3; experiment: Platelet adhesion to immobilized fibrinogen screening assay; assay type: cell-based; conditions: for inhibition of platelet adhesion to fibrinogen: mean ± SD, five experiments
αIIbβ3 [8] = conditions: 25.6 mg/kg; cited from earlier work
αIIbβ3 [9] = molecular target: T1, αIIbβ3; experiment: Platelet adhesion to fibrinogen at different Mg2+ concentrations; assay type: cell-based; conditions: for IC50: IC50, platelet adhesion to fibrinogen, 1 mM Ca2+, mean ± SD, three experiments
αIIbβ3 [10] = molecular target: T1, αIIbβ3; experiment: ADP-induced platelet aggregation of platelet-rich plasma; assay type: cell-based
αIIbβ3 headpiece [11] = molecular target: T2, αIIbβ3 headpiece; experiment: X-ray crystallography of RUC-2–αIIbβ3 headpiece complex; conditions: determined by x-ray crystallography, PDB code 3T3M
hαIIb/mβ3 = hαIIb/mβ3 (UniProt O54890+P08514); experiment: Aggregation of platelets from a mouse expressing human αIIb and mouse β3; assay type: cell-based
[12] = pKa by titration in water; assay type: physicochemical
[13] = 100 μM, first reactive eptifibatide-patient serum
[14] = read-out: inhibition of platelet adhesion to fibrinogen

platelet αIIbβ3, sequence (P08514 32-887 limits assumed): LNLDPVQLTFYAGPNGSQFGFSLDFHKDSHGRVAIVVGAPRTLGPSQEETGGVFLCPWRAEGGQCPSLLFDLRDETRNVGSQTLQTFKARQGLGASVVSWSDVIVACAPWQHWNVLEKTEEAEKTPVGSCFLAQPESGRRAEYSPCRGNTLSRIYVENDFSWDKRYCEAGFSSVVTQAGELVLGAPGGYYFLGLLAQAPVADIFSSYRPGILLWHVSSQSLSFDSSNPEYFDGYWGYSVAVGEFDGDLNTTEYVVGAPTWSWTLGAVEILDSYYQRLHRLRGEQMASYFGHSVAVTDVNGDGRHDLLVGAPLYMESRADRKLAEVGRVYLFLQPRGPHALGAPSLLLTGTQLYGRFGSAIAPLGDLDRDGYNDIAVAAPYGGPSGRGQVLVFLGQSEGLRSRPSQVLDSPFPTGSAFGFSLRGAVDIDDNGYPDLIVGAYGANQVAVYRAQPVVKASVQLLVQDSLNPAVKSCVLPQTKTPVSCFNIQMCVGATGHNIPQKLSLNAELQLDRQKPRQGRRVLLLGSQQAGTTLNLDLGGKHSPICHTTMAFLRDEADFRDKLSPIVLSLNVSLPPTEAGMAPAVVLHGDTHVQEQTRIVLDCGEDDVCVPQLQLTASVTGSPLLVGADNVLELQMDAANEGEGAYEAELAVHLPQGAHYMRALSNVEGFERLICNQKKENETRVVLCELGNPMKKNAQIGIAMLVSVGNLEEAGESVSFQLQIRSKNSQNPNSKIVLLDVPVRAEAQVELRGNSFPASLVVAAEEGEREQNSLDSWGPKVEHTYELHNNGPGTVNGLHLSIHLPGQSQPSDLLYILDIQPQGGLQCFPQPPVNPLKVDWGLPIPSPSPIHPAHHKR
platelet αIIbβ3, sequence (P08514 891-1039 partner limits assumed): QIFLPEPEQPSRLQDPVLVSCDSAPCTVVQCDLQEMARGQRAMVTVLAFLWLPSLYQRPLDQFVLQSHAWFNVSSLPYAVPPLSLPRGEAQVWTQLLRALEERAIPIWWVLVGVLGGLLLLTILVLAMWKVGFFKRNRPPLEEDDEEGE
platelet αIIbβ3, sequence (P05106 27-788): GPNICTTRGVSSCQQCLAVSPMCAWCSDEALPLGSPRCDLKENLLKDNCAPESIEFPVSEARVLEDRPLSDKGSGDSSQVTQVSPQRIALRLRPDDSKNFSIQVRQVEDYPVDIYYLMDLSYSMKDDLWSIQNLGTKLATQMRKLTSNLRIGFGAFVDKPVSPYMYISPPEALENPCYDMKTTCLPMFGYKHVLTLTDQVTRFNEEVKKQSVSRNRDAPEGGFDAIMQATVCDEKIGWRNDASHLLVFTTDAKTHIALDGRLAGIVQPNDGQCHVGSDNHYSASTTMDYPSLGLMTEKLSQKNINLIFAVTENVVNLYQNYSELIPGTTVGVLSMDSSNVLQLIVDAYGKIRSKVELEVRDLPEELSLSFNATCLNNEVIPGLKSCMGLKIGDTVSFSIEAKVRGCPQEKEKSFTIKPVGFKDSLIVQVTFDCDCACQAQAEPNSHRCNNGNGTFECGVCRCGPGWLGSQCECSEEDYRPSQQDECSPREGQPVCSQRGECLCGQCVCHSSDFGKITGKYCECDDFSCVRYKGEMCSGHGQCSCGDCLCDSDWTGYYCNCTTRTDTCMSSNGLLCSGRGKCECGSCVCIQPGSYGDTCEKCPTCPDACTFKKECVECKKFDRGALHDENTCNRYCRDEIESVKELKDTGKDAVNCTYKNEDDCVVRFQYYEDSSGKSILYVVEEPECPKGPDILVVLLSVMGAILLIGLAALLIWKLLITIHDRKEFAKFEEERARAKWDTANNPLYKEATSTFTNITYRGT
T1 sequence (P08514 32-887 limits assumed): as the sequence (P08514 32-887 limits assumed) above
T1 sequence (P08514 891-1039 partner limits assumed): as the sequence (P08514 891-1039 partner limits assumed) above
T1 sequence (P05106 27-788): as the sequence (P05106 27-788) above

Compound: 10E5: anti-αIIbβ3 (αIIbβ3-specific) mAb
- inhibition of platelet adhesion/aggregation to collagen ([1]; mAb, concentration not given): ~ 30%

Compound: CCc1nn2c(=O)cc(N3CCNCC3)nc2s1 [RUC-1, reference compound]
- inhibition of rat platelet aggregation induced by ADP (rat platelets; 100 μM): did not inhibit
- PMI-1 binding to platelets, % of amount bound in the presence of eptifibatide [2]: 73 ± 9%
- AP5 binding to platelets, % of amount bound in the presence of eptifibatide [2]: 10 ± 4%
- LIBS1 binding to platelets, % of amount bound in the presence of eptifibatide [2]: 18 ± 2%
- inhibition of mouse platelet aggregation induced by ADP (mouse platelets; 100 μM): did not inhibit
- increase of IC50 for PAC-1 binding (recombinant human αIIbβ3): ~ 6%
- recruitment of patient IgG to platelets (normal human platelets; 100 μM): Neither RUC-1 nor RUC-2 induced recruitment of patient IgG
- MFI increase as % of value with eptifibatide-treated platelets (normal human platelets; [13]): 13%
- median MFI relative to control platelets (normal human platelets; [13]): 6.8 times
- recognition of pretreated platelets by patient serum (normal human platelets; 100 μM, second reactive eptifibatide-patient serum): but not RUC-1
- inhibitory effect on SFLLRN-induced platelet aggregation (αIIbβ3 [3]; 100 μM): much less evident
- shift of NIL value distribution of αIIbβ3 nanodiscs (purified αIIbβ3; up to 100 μM, P = 0.23): neither RUC-1 at concentrations up to 100 μM nor RUC-2 at concentrations up to 10 μM produced a significant shift
- incremental fibrinogen binding (platelet αIIbβ3; 100 μM): 2%
- increase in Stokes radius, DLS (αIIbβ3 headpiece [4]; 500 μM (near-saturating)): 0.08 nm
- inhibition of adhesion of HEK293 cells expressing αVβ3 to vitronectin (αVβ3; 100 μM, n = 4): 5 ± 7%
- increase in Stokes radius, gel filtration (αIIbβ3 headpiece [5]; 500 μM (near-saturating)): little or no increases
- reduction in αIIbβ3 headpiece elution volume (αIIbβ3 headpiece [5]; 500 μM (near-saturating)): 0.03 mL
- inhibition of adhesion of HEK293 cells expressing αIIbβ3 to fibrinogen (αIIbβ3 [6]): 55 ± 5%
- inhibition of platelet adhesion to fibrinogen (αIIbβ3 [7]; 10 μM): 22 ± 8%
- inhibition of platelet adhesion to fibrinogen (αIIbβ3 [7]; 30 μM): 38 ± 10%
- inhibition of platelet adhesion to fibrinogen (αIIbβ3 [7]; 100 μM): 70 ± 15%
- antithrombotic effects in murine models in large and small blood vessels (αIIbβ3 [8]): has antithrombotic effects
- increase in IC50 at higher Mg2+ concentrations, platelet adhesion to fibrinogen (αIIbβ3 [9]; compared with RUC-2): Neither RUC-1 nor tirofiban showed a comparable increase in IC50
- inhibition of human platelet aggregation (αIIbβ3 [10]; 100 μM): nearly completely inhibited
- IC50 (αIIbβ3 [10]; read-out: IC50, ADP-induced platelet aggregation, citrated PRP, ADP 5 μM, initial slope): 9700 ± 1000 nM

- PMI-1 binding to platelets, % of amount bound in the presence of eptifibatide [2]: 82 ± 13%
- AP5 binding to platelets, % of amount bound in the presence of eptifibatide [2]: 18 ± 5%
- LIBS1 binding to platelets, % of amount bound in the presence of eptifibatide [2]: 21 ± 3%
- increase of IC50 for PAC-1 binding (recombinant human αIIbβ3; 1 mM Ca2+, activating mAb PT25-2): ~ 3.9 fold
- inhibitory effect on SFLLRN-induced platelet aggregation (αIIbβ3 [3]; 1 μM): clearly attenuated
- inhibition of aggregation of hαIIb/mβ3 mouse platelets (hαIIb/mβ3): essentially completely inhibited
- incremental fibrinogen binding (platelet αIIbβ3; 1 μM): did not produce any incremental binding
- fibrinogen binding to platelets (priming) (platelet αIIbβ3; 5 μM): did not increase the fibrinogen binding
- increase in Stokes radius, DLS (αIIbβ3 headpiece [4]; 100 μM (near-saturating)): 0.16 nm
- increase in Stokes radius, gel filtration (αIIbβ3 headpiece [5]; 100 μM (near-saturating)): little or no increases
- reduction in αIIbβ3 headpiece elution volume (αIIbβ3 headpiece [5]; 100 μM (near-saturating)): 0.07 mL
- inhibition at 10 µM (αIIbβ3 [7]; [14]): 66 ± 10%
- inhibition at 30 µM (αIIbβ3 [7]; [14]): 80 ± 13%
- inhibition at 100 µM (αIIbβ3 [7]; [14]): 83 ± 7%
- pKa ([12]; pKa 1 (primary amine)): 6.41
- pKa ([12]; pKa 2 (piperazine nitrogen)): 8.08
- IC50 (αIIbβ3 [9]; 1 mM Mg2+): 290 ± 100 nM
- IC50 (αIIbβ3 [9]; 20 mM Mg2+): 910 ± 210 nM
- IC50 (αIIbβ3 [9]; 50 mM Mg2+): 1300 ± 350 nM
- decrease in affinity, platelet adhesion to fibrinogen (αIIbβ3 [9]; going from 1 to 50 mM Mg2+): ~ 80%
- increase in IC50, platelet adhesion to fibrinogen (αIIbβ3 [9]; going from 1 to 50 mM Mg2+): ~ 4.5 fold
- IC50 (αIIbβ3 [10]): 220 nM
- inhibition of human platelet aggregation (αIIbβ3 [10]; 1 μM): nearly completely inhibited
Compound: NCC(=O)Nc1cccc(-c2nn3c(=O)cc(N4CCNCC4)nc3s2)c1 [RUC-2, 2-amino-N-(3-(5-oxo-7-(piperazin-1-yl)-5H-[1,3,4]thiadiazolo[3,2-a]pyrimidin-2-yl)phenyl)acetamide]
- inhibition of rat platelet aggregation induced by ADP (rat platelets; 1 μM): did not inhibit
- inhibition of mouse platelet aggregation induced by ADP (mouse platelets; 1 μM): did not inhibit
- reduction in affinity (PAC-1 binding) (recombinant human αIIbβ3): ~75%
- recruitment of patient IgG to platelets (normal human platelets; 3.9 μM): Neither RUC-1 nor RUC-2 induced recruitment of patient IgG
- MFI increase as % of value with eptifibatide-treated platelets (normal human platelets; 3.9 μM, first reactive eptifibatide-patient serum): 8%
- mechanism of inhibition (αIIbβ3 headpiece [11]): Orthosteric inhibition at the RGD binding domain as determined by x-ray crystallography
- effect on αVβ3-mediated cell adhesion to vitronectin (αVβ3): RUC-2 had minimal effect on αVβ3-mediated cell adhesion to vitronectin.
- inhibition of platelet adhesion/aggregation to collagen ([1]; 1 to 100 μM): ~ 30%
- further inhibition of adhesion/aggregation to collagen ([1]; RUC-2 combined with anti-αIIbβ3 antibody 10E5): did not further inhibit
- platelet adhesion to collagen, microscopic analysis ([1]; decreased recruitment of additional platelets to adherent platelets): did not decrease platelet adhesion to collagen
- αIIbβ3-dependent platelet adhesion to fibrinogen in a screening assay (αIIbβ3 [7]): RUC-2 inhibited αIIbβ3-dependent platelet adhesion to fibrinogen in a screening assay and αIIbβ3-dependent platelet aggregation. It was found to bind to the target via x-ray crystallography (PDB code 3T3M).
- αIIbβ3-dependent platelet aggregation (αIIbβ3 [10]): RUC-2 inhibited αIIbβ3-dependent platelet adhesion to fibrinogen in a screening assay and αIIbβ3-dependent platelet aggregation. It was found to bind to the target via x-ray crystallography (PDB code 3T3M).

- incremental fibrinogen binding (platelet αIIbβ3; 1 μM): 34%
Compound: N=C(N)NCCCC[C@@H]1NC(=O)CCSSC[C@@H](C(N)=O)NC(=O)[C@@H]2CCCN2C(=O)[C@H](Cc2c[nH]c3ccccc23)NC(=O)[C@H](CC(=O)O)NC(=O)CNC1=O [eptifibatide] ([Mpa][hArg]GDWPC-NH2; disulfide 1-7 (inferred))
- shift of NIL value distribution of αIIbβ3 nanodiscs (purified αIIbβ3; dose-dependent, P < 0.001): shifted the distribution in a dose-dependent manner

- change of IC50 for PAC-1 binding (recombinant human αIIbβ3): completely unchanged
- incremental fibrinogen binding (platelet αIIbβ3; 0.5 μM): 17%
- increase in Stokes radius, DLS (αIIbβ3 headpiece [4]; 56 μM (near-saturating)): 0.45 nm
- increase in Stokes radius, gel filtration (αIIbβ3 headpiece [5]; 56 μM (near-saturating)): 0.4 nm
- reduction in αIIbβ3 headpiece elution volume (αIIbβ3 headpiece [5]; 56 μM (near-saturating)): 0.38 mL
- inhibition at 10 µM (αIIbβ3 [7]; [14]): 87 ± 9%
Compound: CCCCS(=O)(=O)N[C@@H](Cc1ccc(OCCCCC2CCNCC2)cc1)C(=O)O [tirofiban]
- recruitment of patient IgG (normal human platelets; the two eptifibatide-treated patient samples reactive with RUC compounds): able to recruit patient IgG

- incremental fibrinogen binding (platelet αIIbβ3; 100 μM): 36%
Compound: RGDS
